Shown is part of a subset that was picked to be rich in hits.
PGC1a acetyl up: raises PGC1a acetylation signal in U2OS cells | AID 651723 | hit rate 0.21% among 350,000 | activation, % at 15.6 µM | U2OS PGC1a acetylation AlphaScreen, overnight;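 active = every replicate reaching activation of at least 50%, whatever the mean replicate activation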;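 also: hits raise the AlphaScreen acetylation signal above neutral controls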
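detection = AlphaScreen lysate read | assay system = U2OS cells expressing flag-PGC1a plus GCN5 | input = 7000 cells/well | dosing = one concentration | times = compound overnight at 37 °C, each detection step 1 h RT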
A number is an active result; . = inactive.

SMILES | PGC1a acetyl up
O=C(Nc1ccc(F)cc1)N1C[C@@H]2N[C@H](C1)C2c1ccc(/C=C/c2ccccc2)cc1 (stereo partly drawn) | 59
O=C(c1ccc2ccccc2c1)N1CCCC1 | .
CCN(CC)CCNc1nc(-c2ccc(OC)cc2)c(-c2ccc(OC)cc2)s1 | .
COC(=O)[C@]1(Cc2ccccc2)N=C(c2ccc(OCCCO)cc2)O[C@@H]1c1ccccc1CN=[N+]=[N-] | 100.7
O=C(c1cc(Cl)ccc1Cl)N1CCc2ccccc21 | .
Cc1ccccc1S(=O)(=O)NCC[C@@H]1CC[C@H](NC(=O)C2CCOCC2)[C@@H](CO)O1 | .
O=C(Nc1cccc(F)c1)C1CCN(S(=O)(=O)c2cccc3nonc23)CC1 | .
Cc1c(Cl)cccc1N=Cc1ccc([N+](=O)[O-])s1 | 102.1
COc1ccc(-n2nc(C#N)c(Cl)cc2=O)cc1 | .
COc1ccc(C2(NC(C)=O)CCN(C(=O)CCC(=O)O)CC2)cc1 | .
C[C@H]1CN([C@@H](C)CO)C(=O)c2cccc(NC(=O)c3ccncc3)c2O[C@H]1CN(C)C(=O)Nc1ccc2c(c1)OCO2 | .
CN1CCN(C/C(=C2/N=C(c3ccccc3)OC2=O)N(C)C)CC1 | .
CC1(C)CC(=O)C2=C(C1)Nc1ccccc1N1C(=O)c3ccccc3C21 (stereo not drawn) | 57.9
O=C(c1cc2ccccc2o1)N1CC=C(c2ccccc2)CC1 | .
Nc1cc2ccncc2c2ccccc12 | .
CCOC(=O)C1=C(CS(=O)(=O)c2ccccc2)NC(=O)NC1c1ccc(O)c(OC)c1 (stereo not drawn) | .
CC(=O)OC[C@]12CC[C@H]3[C@@](C)(CC[C@H]4C(C)(C)CCC[C@]34C)[C@@H]1CC(C1=CC(=O)OC1O)O2 (stereo partly drawn) | .
CC(=O)c1cccc(-c2ccnc3c2CC(C(=O)NCC2CC2)O3)c1 (stereo not drawn) | 58
Cn1nc(C(=O)N2CCCCC2)c2c1-c1ccccc1S(=O)(=O)C2 | .
CCCC(=O)C1=C(O)C(C(=O)OC)C(C)(C)CC1=Nc1ccc(OC)cc1 (stereo not drawn) | .
O=C(Nc1ccccc1)Nc1cc(Cl)cc(Cl)c1 | .
COc1ccc(S(=O)(=O)N2c3ccc(F)cc3CCC2C)cc1 (stereo not drawn) | 119.9
CCC(=O)N1C[C@H](C)[C@@H](OC)CN(C)C(=O)c2ccc(NC(=O)Nc3ccccc3)cc2OC[C@@H]1C | .
Cn1cc([N+](=O)[O-])c(C(=O)Nc2nc(-c3ccc(Cl)cc3)cs2)n1 | .
Cc1nc2ccccn2c1C(=O)/C=C/c1ccc(F)cc1 | .
SMILES | PGC1a acetyl up
Cc1ccc(NC2=C([N+](=O)[O-])CS(=O)(=O)C2)cc1 | 217.5
COc1cc(CN2C[C@@H]3N[C@H](C2)C3c2ccc(-c3cccc(OC)c3)cc2)cc(OC)c1 (stereo partly drawn) | 69
Cc1ccc2nc(C)cc(OCC(=O)O)c2c1 | 59
COc1ccc(-c2cnc3c(c2)C(=O)N([C@H](C)CO)C[C@H](C)[C@@H](CN(C)C(=O)C2CCC2)O3)cc1 | .
Cc1c(CNCCc2ccc(Cl)cc2)c(C(=O)O)c(C)n1-c1ccccc1 | .
COc1ccc(C(=O)Nc2ccc(S(=O)(=O)Nc3cc(C)nc(C)n3)cc2)cc1 | .
N#Cc1ccccc1S(=O)(=O)N1CCN(Cc2cc3c(cc2Br)OCCO3)CC1 | 105.2
O=C(Cc1ccc(Cl)cc1)Nc1ncccn1 | .
C[C@@H]1CN([C@@H](C)CO)C(=O)c2c(c3ccccc3n2C)-c2ccccc2CO[C@@H]1CN(C)C(=O)c1cc(Cl)cc(Cl)c1 | 96
CC(C)c1ccc(/C=N/NC(=O)C2CCCC2)cc1 | .
O=C(NCc1cccnc1)c1ccc(NC(=O)c2cccc([N+](=O)[O-])c2)cc1 | 170.7
O=C(NCc1cccnc1)/C(=C/c1ccc(-c2ccc(Cl)cc2)o1)S(=O)(=O)c1ccccc1 | 360
Fc1ccc(CNC(=S)NCc2ccc(F)cc2)cc1 | .
Cn1cccc1C(=O)OCC(=O)Nc1ccc2c(c1)CCC2 | 82.8
Oc1ccc(C2CNCCc3c2cc(O)c(O)c3Cl)cc1 (stereo not drawn) | .
CCN1C(=O)CCCc2ccccc21 | .
COc1ccc(-c2ccc(C3[C@@H]4CN(Cc5cc(OC)cc(OC)c5)C[C@H]3N4)cc2)cc1 (stereo partly drawn) | 121
CCOC(=O)c1ccc(-c2c(-c3cc(OC)c(OC)c(OC)c3)noc2C)cc1F | 59.3
CCC(=O)N(C)C[C@@H]1Oc2cc(C#Cc3cccnc3)ccc2S(=O)(=O)N([C@H](C)CO)C[C@H]1C | .
CCOc1ccc(Nc2nc(NCc3ccco3)nc(N)c2[N+](=O)[O-])cc1 | .

Source: PubChem BioAssay
